Entries after “also recorded” stand apart in the source; their conditions may differ. Read-outs that look alike come from different tables or passages of the source.
How the values were obtained:
[1] = system: ADRB2; test: PathHunter β-arrestin; assay type: cell-based; conditions: 6 μM
In short: (§1)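 β-Arrestin recruitment assay: the enzyme acceptor is fused to β-arrestin and the ED fragment to the GPCR. Recruitment restores β-galactosidase, read by chemiluminescence. % activity = 100% × (test − vehicle)/(max control ligand − vehicle). % inhibition = 100% × (1 − (test − vehicle)/(EC80 control − vehicle)). An agonist hit needs >30% activity and RLU > baseline + 3×SD. An antagonist hit needs >35% inhibition and RLU < EC80 RLU − 3×SD.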

[2] = system: CRHR1; test: PathHunter β-arrestin; assay type: cell-based; conditions: 6 μM
In short: (§2)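 Engineered cells express the receptor fused to one β-galactosidase fragment (ED) and β-arrestin fused to the complementing fragment (EA). Receptor activation recruits β-arrestin, which restores enzyme activity, and this is read by chemiluminescence (RLU). Agonist % activity is 100% × (test − vehicle)/(maximal control ligand − vehicle). Antagonist mode is challenged with an EC80 control agonist, and % inhibition is 100% × (1 − (test − vehicle)/(EC80 − vehicle)). Hits require >30% activity or >35% inhibition, plus a 3×SD RLU margin.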

[3] = system: NPY2R; test: PathHunter β-arrestin; assay type: cell-based; conditions: antagonist mode, 6 μM
In short: (§3)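 Vendor-run (DiscoveRx) PathHunter enzyme fragment complementation. β-Arrestin carries the EA fragment and the receptor carries ED; recruitment restores β-gal activity, read by chemiluminescence (RLU). Agonist % activity = vehicle-subtracted RLU relative to max control ligand (gpcrMAX) or to vehicle (orphanMAX). Antagonist % inhibition = 100% × (1 − vehicle-subtracted sample RLU / vehicle-subtracted EC80 agonist control RLU).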

[4] = system: TLR1; test: western blot, JJ012 cells; assay type: cell-based, human; conditions: vs untreated control, overnight incubation
In short: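 JJ012 cells seeded at 1×10^6 cells/ml in 6-well clusters and incubated overnight at 37°C, 5% CO2 with or without test compound. Lysed with protease inhibitor (1:100) and centrifuged at 15,000 × g, 4°C. Protein loaded at 20 μg/lane with reducing agent, run on polyacrylamide gel, transferred to PVDF, probed with rabbit anti-TLR primaries and HRP-linked secondaries.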

[5] = system: GALR1; test: PathHunter β-arrestin; assay type: cell-based; conditions: 6 μM
In short: as §2

[6] = system: HTR2C; test: PathHunter β-arrestin; assay type: cell-based; conditions: 6 μM
In short: as §3

[7] = system: HCRTR2; test: PathHunter β-arrestin; assay type: cell-based; conditions: antagonist mode, 6 μM
In short: as §3

[8] = system: EDG3; test: PathHunter β-arrestin; assay type: cell-based; conditions: antagonist mode, 6 μM
In short: as §2

[9] = system: GPR1; test: PathHunter β-arrestin; assay type: cell-based; conditions: antagonist mode, 6 μM
In short: as §3

[10] = system: CCR6; test: PathHunter β-arrestin; assay type: cell-based; conditions: antagonist mode, 6 μM
In short: as §2

[11] = system: KISS1R; test: PathHunter β-arrestin; assay type: cell-based; conditions: 6 μM
In short: as §3

[12] = ref [61]; cited from earlier work
[13] = system: MC1R; test: PathHunter β-arrestin; assay type: cell-based; conditions: 6 μM
In short: as §3

[14] = system: P2RY4; test: PathHunter β-arrestin; assay type: cell-based; conditions: agonist mode, 6 μM
[15] = system: MCHR2; test: PathHunter β-arrestin; assay type: cell-based; conditions: 6 μM
In short: as §3

[16] = system: BDKRB2; test: PathHunter β-arrestin; assay type: cell-based; conditions: antagonist mode, 6 μM
In short: as §1

[17] = system: ADRA2C; test: PathHunter β-arrestin; assay type: cell-based; conditions: antagonist mode, 6 μM
In short: as §1

[18] = system: TACR2; test: PathHunter β-arrestin; assay type: cell-based; conditions: agonist mode, 6 μM
[19] = system: JJ012 chondrosarcoma cells; test: immunocytochemistry, PRP-1 localization; assay type: cell-based, human; conditions: PRP-1 antibody, Zenon Alexa Fluor 488; DAPI nuclear stain
[20] = system: DRD2S; test: PathHunter β-arrestin; assay type: cell-based; conditions: antagonist mode, 6 μM
In short: as §2

[21] = system: MRGPRX1; test: PathHunter β-arrestin; assay type: cell-based; conditions: 6 μM
In short: as §3

[22] = system: CCKAR; test: PathHunter β-arrestin; assay type: cell-based; conditions: antagonist mode, 6 μM
In short: as §1

[23] = system: CALCR-RAMP3; test: PathHunter β-arrestin; assay type: cell-based; conditions: antagonist mode, 6 μM
In short: as §1

[24] = system: CHRM2; test: PathHunter β-arrestin; assay type: cell-based; conditions: 6 μM
In short: as §2

[25] = system: ADRA2B; test: PathHunter β-arrestin; assay type: cell-based; conditions: antagonist mode, 6 μM
In short: as §1

[26] = system: G1/S phase cell cycle progression; conditions: chondrosarcoma, cited from earlier work
[27] = system: CRHR2; test: PathHunter β-arrestin; assay type: cell-based; conditions: antagonist mode, 6 μM
In short: as §2

[28] = system: mTOR kinase (mTORC1); conditions: chondrosarcoma; ref [4],[5]; cited from earlier work
[29] = system: EDG5; test: PathHunter β-arrestin; assay type: cell-based; conditions: 6 μM
In short: as §2

[30] = system: CXCR4; test: PathHunter β-arrestin; assay type: cell-based; conditions: 6 μM
In short: as §2

[31] = system: GLP2R; test: PathHunter β-arrestin; assay type: cell-based; conditions: agonist mode, 6 μM
In short: as §3

[32] = system: VIPR2; test: PathHunter β-arrestin; assay type: cell-based; conditions: 6 μM
In short: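 β-Arrestin recruitment to GPCR read by β-galactosidase fragment complementation and chemiluminescence. Agonist: % = 100 × (test − vehicle)/(max control ligand − vehicle), hit at >30% and RLU > baseline + 3 SD. Antagonist, against EC80 agonist: % inhibition = 100 × (1 − (test − vehicle)/(EC80 − vehicle)), hit at >35% and RLU < EC80 − 3 SD.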

[33] = system: CXCR3; test: PathHunter β-arrestin; assay type: cell-based; conditions: 6 μM
In short: as §2

[34] = system: CNR2; test: PathHunter β-arrestin; assay type: cell-based; conditions: 6 μM
In short: as §2

Proline rich polypeptide 1 [PRP-1]
% Activity ([1]; agonist mode): 3% | % Inhibition ([1]; antagonist mode): −3% | % Activity ([2]; agonist mode): 1% | % Inhibition ([2]; antagonist mode): 1% | % Inhibition [3]: −2% | protein expression [4]: strong upregulation; also recorded: upregulated protein expression of TLR1 and TLR2 in dose-dependent manner | % Activity ([5]; agonist mode): 1% | % Inhibition ([5]; antagonist mode): −4% | % Activity ([6]; agonist mode): 1% | % Inhibition ([6]; antagonist mode): −3% | % Inhibition [7]: −1% | % Inhibition [8]: 1% | % Inhibition [9]: −5% | % Inhibition [10]: 2% | % Activity ([11]; agonist mode): 1% | % Inhibition ([11]; antagonist mode): 3% | antibacterial properties [12]: antibacterial properties | % Activity ([13]; agonist mode): −2% | % Inhibition ([13]; antagonist mode): −2% | % Activity [14]: −1% | % Activity ([15]; agonist mode): 1% | % Inhibition ([15]; antagonist mode): −3% | % Inhibition [16]: 5% | % Inhibition [17]: −4% | % Activity [18]: 1% | localization [19]: manifested its presence in the nucleus | % Inhibition [20]: 6% | % Activity ([21]; agonist mode): 1% | % Inhibition ([21]; antagonist mode): −2% | % Inhibition [22]: −3% | % Inhibition [23]: −8% | % Activity ([24]; agonist mode): 1% | % Inhibition ([24]; antagonist mode): −6% | % Inhibition [25]: 2% | cell cycle progression ([26]; ref [4],[5]): halting G1/S phase cell cycle progression | cell cycle progression ([26]; ref [6]): halts cell cycle progression in G1/S transition | % Inhibition [27]: −2% | mTOR kinase (mTORC1) inhibition [28]: mTOR kinase (mTORC1) inhibitor in chondrosarcoma | % Activity ([29]; agonist mode): 1% | % Inhibition ([29]; antagonist mode): −8% | % Activity ([30]; agonist mode): 2% | % Inhibition ([30]; antagonist mode): 2% | % Activity [31]: 1% | % Activity ([32]; agonist mode): 1% | % Inhibition ([32]; antagonist mode): −3% | % Activity ([33]; agonist mode): 1% | % Inhibition ([33]; antagonist mode): −1% | % Activity ([34]; agonist mode): −2% | % Inhibition ([34]; antagonist mode): 5%
